Data taken from ChEMBL document CHEMBL3784960, “New 4-Functionalized Glutamate Analogues Are Selective Agonists at Metabotropic Glutamate Receptor Subtype 2 or Selective Agonists at Metabotropic Glutamate Receptor Group III” (J Med Chem, 2016).
Calls of active or inactive are those of the source. The calls are words filed in the database; no cut-off is given here.

How the values were obtained:
[1] = molecular target: T1, Metabotropic glutamate receptor 2 (Rattus norvegicus, UniProt P31421); experiment: Agonist activity at rat mGlu2 receptor expressed in HEK293 cells by [35S]GTP-gamma binding assay; assay type: cell-based
[2] = molecular target: T2, Metabotropic glutamate receptor 1 (Rattus norvegicus, UniProt P23385); experiment: Agonist activity at rat mGlu1 receptor expressed in HEK293 cells by intracellular Ca2+ mobilization assay; assay type: functional, cell-based
[3] = molecular target: T3, Metabotropic glutamate receptor 5 (Rattus norvegicus, UniProt P31424); experiment: Agonist activity at rat mGlu5 receptor expressed in HEK293 cells by intracellular Ca2+ mobilization assay; assay type: functional, cell-based
[4] = molecular target: T4, Metabotropic glutamate receptor 4 (Rattus norvegicus, UniProt P31423); experiment: Agonist activity at rat mGlu4 receptor expressed in HEK293 cells assessed as inhibition of forskolin stimulated cAMP production; assay type: functional, cell-based
[5] = molecular target: Metabotropic glutamate receptor 7 (Homo sapiens, UniProt Q14831); experiment: Agonist activity at human mGlu7 receptor expressed in HEK293 assessed as inhibition of forskolin stimulated cAMP production; assay type: functional, cell-based
[6] = molecular target: T5, Metabotropic glutamate receptor 3 (Rattus norvegicus, UniProt P31422); experiment: Agonist activity at rat mGlu3 receptor expressed in HEK293 cells by [35S]GTP-gamma binding assay; assay type: cell-based
[7] = molecular target: Metabotropic glutamate receptor 8 (Rattus norvegicus, UniProt P70579); experiment: Agonist activity at rat mGlu8 receptor expressed in HEK293 cells assessed as IP1 accumulation by IP-One functional assay; assay type: cell-based
Procedure, shortened: (§1)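 HEK293 cells were transiently electroporated with the rat receptor plus a chimeric Gi/Gq protein for PLC coupling and EAAC1. Medium was replaced by Glutamax at least 2 h before agonist. IP1 accumulation was measured by HTRF 24 h post-transfection, at least in duplicate. EC50 ± SEM came from n = 4−6 experiments.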

[8] = molecular target: Metabotropic glutamate receptor 7 (Rattus norvegicus, UniProt P35400); experiment: Agonist activity at rat mGlu7 receptor expressed in HEK293 cells assessed as IP1 accumulation by IP-One functional assay; assay type: cell-based; procedure, shortened: as §1
[9] = molecular target: Metabotropic glutamate receptor 6 (Rattus norvegicus, UniProt P35349); experiment: Agonist activity at rat mGlu6 receptor expressed in HEK293 cells assessed as IP1 accumulation by IP-One functional assay; assay type: cell-based; procedure, shortened: as §1
[10] = molecular target: T6, Excitatory amino acid transporter 1 (Homo sapiens, UniProt P43003); experiment: Inhibition of human EAAT1 assessed as [3H]Asp uptake
[11] = molecular target: T7, Excitatory amino acid transporter 2 (Homo sapiens, UniProt P43004); experiment: Substrate activity at human EAAT2 assessed as [3H]Asp uptake measured up to 300 uM
[12] = Displacement of [3H]AMPA from rat synaptosome AMPA receptor after 30 mins by microplate scintillation counter analysis
[13] = molecular target: T6, Excitatory amino acid transporter 1; experiment: Substrate activity at human EAAT1 assessed as [3H]Asp uptake measured up to 300 uM
[14] = molecular target: T2, Metabotropic glutamate receptor 1; experiment: Agonist activity at rat mGlu1 receptor expressed in HEK293 cells assessed as IP1 accumulation by IP-One functional assay; assay type: cell-based
Procedure, shortened: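 Rat group I receptor transiently electroporated into HEK293 with the EAAC1 glutamate transporter; medium switched to Glutamax at least 2 h before stimulation. IP1 was read by HTRF (IP-One kit) 24 h after transfection. Runs were at least in duplicate, with EC50 ± SEM from n = 4−6 experiments.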

[15] = molecular target: T8, Excitatory amino acid transporter 3 (Homo sapiens, UniProt P43005); experiment: Inhibition of human EAAT3 assessed as [3H]Asp uptake
T8 sequence (P43005 whole entry): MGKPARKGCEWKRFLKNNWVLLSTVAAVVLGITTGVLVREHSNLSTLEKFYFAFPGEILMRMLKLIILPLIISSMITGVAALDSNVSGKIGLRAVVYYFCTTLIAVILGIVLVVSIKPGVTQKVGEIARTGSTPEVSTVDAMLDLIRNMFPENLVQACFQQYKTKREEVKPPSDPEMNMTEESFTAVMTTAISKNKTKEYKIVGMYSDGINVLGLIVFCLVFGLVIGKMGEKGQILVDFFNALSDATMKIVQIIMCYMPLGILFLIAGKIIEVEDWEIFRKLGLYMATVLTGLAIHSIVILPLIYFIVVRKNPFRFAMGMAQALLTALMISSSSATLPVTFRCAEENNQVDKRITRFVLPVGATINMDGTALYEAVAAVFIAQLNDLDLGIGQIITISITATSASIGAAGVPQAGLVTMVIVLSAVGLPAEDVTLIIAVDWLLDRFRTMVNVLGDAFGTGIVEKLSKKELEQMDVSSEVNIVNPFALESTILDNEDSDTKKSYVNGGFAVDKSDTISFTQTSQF

[16] = molecular target: T1, Metabotropic glutamate receptor 2; experiment: Agonist activity at rat mGlu2 receptor expressed in HEK293 cells assessed as IP1 accumulation by IP-One functional assay; assay type: cell-based
Procedure, shortened: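 HEK293 cells were transiently electroporated with the rat receptor plus a chimeric Gi/Gq protein for PLC coupling and EAAC1. Medium was replaced by Glutamax at least 2 h before agonist. IP1 accumulation was measured by HTRF 24 h post-transfection, at least in duplicate.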

[17] = molecular target: T1, Metabotropic glutamate receptor 2; experiment: Agonist activity at rat mGlu2 receptor by FRET based mGlu sensor assay
Procedure, shortened: (§2)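 Receptor carried an N-terminal SNAP-tag and was transfected into HEK293 cells. At 24 h, surface receptors were labelled for 1 h with 100 nM SNAP-Lumi4-Tb (donor) and 60 nM SNAP Green (acceptor), washed three times, then drug was added. Time-resolved FRET was recorded at 520 nm, at least in duplicate.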

[18] = Displacement of [3H]KA from rat synaptosome KA receptor after 60 mins by microplate scintillation counter analysis
[19] = molecular target: T4, Metabotropic glutamate receptor 4; experiment: Agonist activity at rat mGlu4 receptor expressed in HEK293 cells assessed as IP1 accumulation by IP-One functional assay; assay type: cell-based; procedure, shortened: as §1
[20] = molecular target: T7, Excitatory amino acid transporter 2; experiment: Inhibition of human EAAT2 assessed as [3H]Asp uptake
[21] = molecular target: T3, Metabotropic glutamate receptor 5; experiment: Agonist activity at rat mGlu5 receptor expressed in HEK293 cells assessed as IP1 accumulation by IP-One functional assay; assay type: cell-based
[22] = molecular target: T5, Metabotropic glutamate receptor 3; experiment: Agonist activity at rat mGlu3 receptor by FRET based mGlu sensor assay
Procedure, shortened: as §2, with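 “duplicate. EC50 ± SEM came from n = 4−6 experiments.” for “duplicate.”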

[23] = molecular target: Glutamate NMDA receptor; experiment: Displacement of [3H]CGP from rat synaptosome NMDA receptor after 60 mins by microplate scintillation counter analysis; assay type: protein-complex assay
[24] = molecular target: Metabotropic glutamate receptor 2 (Homo sapiens) (UniProt Q14416); experiment: Agonist activity at mGlu2 receptor (unknown origin) assessed as IP1 accumulation preincubated with 3 uM LY341495 for 20 mins followed by addition of 1 mM of compound by IP-One functional assay
Procedure, shortened: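 Single-dose test in HEK293 cells cotransfected with rat receptor, chimeric Gi/Gq and EAAC1. Cells were pretreated with 3 μM LY341495 for 20 min at 37 °C, washed twice, then stimulated with 1 mM compound. IP1 was read by HTRF 24 h post-transfection. Comparison was against vehicle by one-way ANOVA with Dunnett's test.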

[25] = molecular target: Metabotropic glutamate receptor 3 (Rattus norvegicus) (UniProt P31422); experiment: Agonist activity at mGlu3 receptor (rat) assessed as IP1 accumulation preincubated with 3 uM LY341495 for 20 mins followed by addition of 1 mM of compound by IP-One functional assay

T6 sequence (P43003 whole entry): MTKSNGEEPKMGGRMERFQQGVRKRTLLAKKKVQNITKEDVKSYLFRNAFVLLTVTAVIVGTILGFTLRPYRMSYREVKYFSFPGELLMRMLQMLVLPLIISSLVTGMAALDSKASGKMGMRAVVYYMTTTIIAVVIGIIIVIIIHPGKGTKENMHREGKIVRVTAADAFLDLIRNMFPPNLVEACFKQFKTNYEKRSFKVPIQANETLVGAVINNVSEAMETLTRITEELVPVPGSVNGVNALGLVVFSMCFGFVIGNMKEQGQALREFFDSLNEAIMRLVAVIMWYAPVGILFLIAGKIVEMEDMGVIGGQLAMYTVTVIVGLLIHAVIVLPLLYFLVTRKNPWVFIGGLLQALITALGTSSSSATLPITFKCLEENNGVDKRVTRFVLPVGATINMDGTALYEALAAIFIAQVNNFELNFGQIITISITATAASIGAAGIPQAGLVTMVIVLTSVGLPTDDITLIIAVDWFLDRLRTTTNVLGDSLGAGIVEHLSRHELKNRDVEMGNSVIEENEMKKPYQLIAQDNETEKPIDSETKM
T3 sequence (P31424 whole entry): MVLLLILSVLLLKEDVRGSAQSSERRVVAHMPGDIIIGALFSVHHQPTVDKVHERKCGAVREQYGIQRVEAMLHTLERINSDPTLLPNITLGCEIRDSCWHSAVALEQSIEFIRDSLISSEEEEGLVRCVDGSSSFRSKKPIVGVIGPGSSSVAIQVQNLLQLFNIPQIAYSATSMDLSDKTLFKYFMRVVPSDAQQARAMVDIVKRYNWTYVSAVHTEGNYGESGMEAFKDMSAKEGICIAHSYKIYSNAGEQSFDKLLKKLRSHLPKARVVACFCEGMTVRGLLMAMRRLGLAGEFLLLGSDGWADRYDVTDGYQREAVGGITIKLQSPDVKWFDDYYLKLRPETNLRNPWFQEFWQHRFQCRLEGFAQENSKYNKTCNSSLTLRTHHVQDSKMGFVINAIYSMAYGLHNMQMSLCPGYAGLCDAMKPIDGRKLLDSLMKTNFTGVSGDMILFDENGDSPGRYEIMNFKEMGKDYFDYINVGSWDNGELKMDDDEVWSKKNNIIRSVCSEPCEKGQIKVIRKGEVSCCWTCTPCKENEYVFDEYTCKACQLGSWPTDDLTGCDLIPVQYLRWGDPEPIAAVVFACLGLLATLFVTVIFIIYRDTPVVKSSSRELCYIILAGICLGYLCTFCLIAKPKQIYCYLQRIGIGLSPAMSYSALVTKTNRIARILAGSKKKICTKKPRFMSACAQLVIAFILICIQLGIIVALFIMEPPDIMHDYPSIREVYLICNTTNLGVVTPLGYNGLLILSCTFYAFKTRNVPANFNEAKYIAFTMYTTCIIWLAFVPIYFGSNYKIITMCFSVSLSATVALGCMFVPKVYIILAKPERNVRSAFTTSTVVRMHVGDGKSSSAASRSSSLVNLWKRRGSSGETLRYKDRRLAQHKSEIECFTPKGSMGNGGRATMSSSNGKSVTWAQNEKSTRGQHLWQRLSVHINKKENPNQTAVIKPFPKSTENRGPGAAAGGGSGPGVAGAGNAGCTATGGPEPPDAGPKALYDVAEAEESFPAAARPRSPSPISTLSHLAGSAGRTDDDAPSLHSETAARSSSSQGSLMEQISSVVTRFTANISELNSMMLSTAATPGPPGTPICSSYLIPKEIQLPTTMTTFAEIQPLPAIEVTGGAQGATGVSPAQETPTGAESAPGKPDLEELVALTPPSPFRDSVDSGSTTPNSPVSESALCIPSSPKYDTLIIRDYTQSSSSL
T4 sequence (P31423 whole entry): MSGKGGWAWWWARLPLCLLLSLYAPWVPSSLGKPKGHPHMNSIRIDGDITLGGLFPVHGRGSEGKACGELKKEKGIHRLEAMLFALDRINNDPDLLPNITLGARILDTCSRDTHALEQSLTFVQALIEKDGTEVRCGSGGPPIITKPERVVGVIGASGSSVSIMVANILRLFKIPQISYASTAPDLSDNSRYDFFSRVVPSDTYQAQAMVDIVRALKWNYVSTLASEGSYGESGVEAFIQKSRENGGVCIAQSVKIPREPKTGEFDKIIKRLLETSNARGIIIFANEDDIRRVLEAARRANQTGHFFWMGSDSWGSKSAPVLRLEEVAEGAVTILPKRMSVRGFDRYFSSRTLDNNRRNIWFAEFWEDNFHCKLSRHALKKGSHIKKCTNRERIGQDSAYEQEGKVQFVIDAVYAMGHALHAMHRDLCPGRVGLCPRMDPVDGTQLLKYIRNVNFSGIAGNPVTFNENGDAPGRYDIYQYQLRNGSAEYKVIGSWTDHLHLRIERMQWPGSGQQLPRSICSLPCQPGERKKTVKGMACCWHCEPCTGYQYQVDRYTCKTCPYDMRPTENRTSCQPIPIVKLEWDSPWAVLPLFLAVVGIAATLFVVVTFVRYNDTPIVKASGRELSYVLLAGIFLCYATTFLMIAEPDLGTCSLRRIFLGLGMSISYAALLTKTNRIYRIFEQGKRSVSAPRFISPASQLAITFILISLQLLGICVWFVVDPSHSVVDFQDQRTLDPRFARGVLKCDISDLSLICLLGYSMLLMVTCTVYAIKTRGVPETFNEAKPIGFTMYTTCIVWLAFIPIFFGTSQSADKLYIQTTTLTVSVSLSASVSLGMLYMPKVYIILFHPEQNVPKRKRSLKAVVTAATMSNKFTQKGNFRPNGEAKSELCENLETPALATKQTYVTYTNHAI
T2 sequence (P23385 whole entry): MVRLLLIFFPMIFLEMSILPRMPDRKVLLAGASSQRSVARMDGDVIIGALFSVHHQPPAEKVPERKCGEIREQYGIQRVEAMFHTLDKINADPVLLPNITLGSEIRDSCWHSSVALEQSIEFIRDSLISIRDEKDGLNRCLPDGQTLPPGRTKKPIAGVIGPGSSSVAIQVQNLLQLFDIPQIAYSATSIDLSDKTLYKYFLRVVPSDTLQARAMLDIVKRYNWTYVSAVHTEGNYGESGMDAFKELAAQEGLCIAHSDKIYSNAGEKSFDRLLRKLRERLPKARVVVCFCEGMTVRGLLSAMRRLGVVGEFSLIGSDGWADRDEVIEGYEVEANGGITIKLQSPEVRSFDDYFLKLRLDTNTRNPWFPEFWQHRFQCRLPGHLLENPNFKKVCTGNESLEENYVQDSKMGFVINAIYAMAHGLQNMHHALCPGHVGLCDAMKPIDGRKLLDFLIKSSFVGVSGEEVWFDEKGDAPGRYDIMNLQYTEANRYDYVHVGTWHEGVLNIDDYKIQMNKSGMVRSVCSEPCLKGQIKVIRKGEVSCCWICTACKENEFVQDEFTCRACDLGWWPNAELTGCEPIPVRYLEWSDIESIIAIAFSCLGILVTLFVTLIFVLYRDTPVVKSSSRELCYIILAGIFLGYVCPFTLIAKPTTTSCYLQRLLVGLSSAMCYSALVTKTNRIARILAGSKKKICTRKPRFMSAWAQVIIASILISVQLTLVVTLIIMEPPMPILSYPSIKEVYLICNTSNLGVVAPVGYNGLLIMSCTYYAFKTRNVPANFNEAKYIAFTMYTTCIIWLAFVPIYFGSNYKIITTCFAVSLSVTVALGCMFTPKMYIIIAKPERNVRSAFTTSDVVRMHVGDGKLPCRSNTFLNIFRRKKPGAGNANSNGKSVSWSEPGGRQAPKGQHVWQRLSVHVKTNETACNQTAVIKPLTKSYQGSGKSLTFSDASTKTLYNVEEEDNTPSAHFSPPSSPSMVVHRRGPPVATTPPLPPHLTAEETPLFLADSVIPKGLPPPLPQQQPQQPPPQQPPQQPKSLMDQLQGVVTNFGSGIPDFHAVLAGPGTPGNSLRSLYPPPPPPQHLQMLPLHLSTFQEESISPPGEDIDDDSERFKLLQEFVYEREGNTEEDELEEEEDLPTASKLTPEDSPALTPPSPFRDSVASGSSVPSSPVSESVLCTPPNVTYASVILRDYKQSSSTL
Sequence of Metabotropic glutamate receptor 7 (Homo sapiens, UniProt Q14831) (Q14831 whole entry): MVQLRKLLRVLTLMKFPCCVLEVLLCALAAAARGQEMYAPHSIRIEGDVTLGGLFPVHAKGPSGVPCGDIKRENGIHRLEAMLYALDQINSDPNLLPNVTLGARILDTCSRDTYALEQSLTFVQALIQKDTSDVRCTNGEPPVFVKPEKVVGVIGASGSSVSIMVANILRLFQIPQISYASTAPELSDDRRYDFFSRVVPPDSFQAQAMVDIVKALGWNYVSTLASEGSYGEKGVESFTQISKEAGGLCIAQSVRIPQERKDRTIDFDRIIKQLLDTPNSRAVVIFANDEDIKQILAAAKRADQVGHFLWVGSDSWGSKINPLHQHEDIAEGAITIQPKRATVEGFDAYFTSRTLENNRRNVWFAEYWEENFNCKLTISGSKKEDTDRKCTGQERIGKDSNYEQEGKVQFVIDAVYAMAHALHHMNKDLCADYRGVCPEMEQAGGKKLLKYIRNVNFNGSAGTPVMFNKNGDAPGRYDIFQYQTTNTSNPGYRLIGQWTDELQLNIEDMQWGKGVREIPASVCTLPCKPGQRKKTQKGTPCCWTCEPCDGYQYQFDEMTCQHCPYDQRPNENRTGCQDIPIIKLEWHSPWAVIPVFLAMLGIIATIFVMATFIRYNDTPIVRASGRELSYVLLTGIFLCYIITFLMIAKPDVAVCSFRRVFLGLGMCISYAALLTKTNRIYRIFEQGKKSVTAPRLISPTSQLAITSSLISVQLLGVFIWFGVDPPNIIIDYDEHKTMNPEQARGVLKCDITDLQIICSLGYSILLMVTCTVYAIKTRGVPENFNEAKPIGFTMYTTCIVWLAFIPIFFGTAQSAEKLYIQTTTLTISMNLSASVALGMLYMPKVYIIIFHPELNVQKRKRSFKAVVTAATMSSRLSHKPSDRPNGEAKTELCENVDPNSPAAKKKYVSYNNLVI
Sequence of Metabotropic glutamate receptor 7 (Rattus norvegicus, UniProt P35400) (P35400 whole entry): as the sequence (Q14831 whole entry) above, with R5G, A27V, N454H, S488T, A520S, D578N counted along it

SMILES | EC50 ([1]; read-out: EC50) [µM] | EC50 [2] [µM] | EC50 [3] [µM] | EC50 [4] [µM] | EC50 [5] [µM] | EC50 [6] [µM] | EC50 [8] [µM] | EC50 [9] [µM] | EC50 [7] [µM] | IC50 [10] [µM] | Activity [11] | IC50 [12] [µM] | Activity [13] | EC50 [14] [µM] | IC50 [15] [µM] | EC50 [16] [µM] | EC50 [17] [µM] | IC50 [18] [µM] | EC50 [19] [µM] | IC50 [20] [µM] | also measured
NCC[C@H](C[C@H](N)C(=O)O)C(=O)O | > 1000 | > 1000 | > 1000 | > 1000 | > 1000 | > 1000 |  |  |  |  |  |  |  |  |  |  |  |  |  |  | 
N[C@@H](CCP(=O)(O)O)C(=O)O |  |  |  |  |  |  | 340 | 1.91 |  |  |  |  |  |  |  |  |  |  |  |  | EC50 ([7]; hek293): 0.07 µM
CC[C@H](C[C@H](N)C(=O)O)C(=O)O | > 1000 | > 1000 |  | > 1000 |  |  |  |  |  |  |  |  |  |  |  |  |  |  |  |  | 
N[C@@H](C[C@@]1(C(=O)O)C[C@@H]1C(=O)O)C(=O)O |  |  |  |  |  |  | > 1000 | 17.8 | 20.8 | > 300 | inactive | > 100 | inactive | > 1000 | > 300 | > 1000 | > 1000 | > 100 | 2.48 | > 300 | EC50 [21]: > 1000 µM; EC50 [22]: > 1000 µM; Ki [23]: 15 µM
NC(=O)CC[C@H](C[C@H](N)C(=O)O)C(=O)O | > 1000 | > 1000 | > 1000 | > 1000 |  |  |  |  |  |  |  |  |  |  |  |  |  |  |  |  | 
N#CCC[C@H](C[C@H](N)C(=O)O)C(=O)O | > 1000 | > 1000 | > 1000 | > 1000 | > 1000 | > 1000 |  |  |  |  |  |  |  |  |  |  |  |  |  |  | 
N[C@@H](C[C@@H](CCC(=O)O)C(=O)O)C(=O)O | 1.63 | > 1000 | > 1000 | > 1000 | > 1000 | 348 | > 1000 | > 1000 | > 1000 | > 300 | inactive | > 100 | inactive | > 1000 | > 300 | 34.2 | 120 | > 100 | ≥ 100 | > 300 | EC50 ([1]; read-out: pEC50 (converted)): 1.66 µM; Activity [24]: Active; EC50 [21]: > 1000 µM; EC50 [22]: > 1000 µM; Activity [25]: inactive
CCC[C@H](C[C@H](N)C(=O)O)C(=O)O | > 1000 | > 1000 |  | > 1000 |  |  |  |  |  |  |  |  |  |  |  |  |  |  |  |  | 
N[C@@H](C[C@]1(C(=O)O)C[C@H]1C(=O)O)C(=O)O |  |  |  |  |  |  | 120 | 0.49 | 0.68 | > 300 | inactive | > 100 | inactive | > 1000 | > 300 | 145 | > 1000 | > 100 | 0.13 | > 300 | Activity [24]: Active; EC50 [21]: > 1000 µM; EC50 [22]: > 1000 µM; Activity [25]: inactive; Ki [23]: 13 µM
COC(=O)CC[C@H](C[C@H](N)C(=O)O)C(=O)O | > 1000 | > 1000 | > 1000 | > 1000 |  |  |  |  |  |  |  |  |  |  |  |  |  |  |  |  | 
